Test results taken from ChEMBL document CHEMBL1155439, “Transient receptor potential ankyrin 1 (TRPA1) channel as emerging target for novel analgesics and anti-inflammatory agents” (J Med Chem, 2010).

Experiments:
[1] = biological target: T1, Transient receptor potential cation channel subfamily A member 1 (Homo sapiens, UniProt O75762); experiment: Activation of TRPA1 channel
How it was run: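 Cell lines transfected with TRPA1 and loaded with a calcium-sensitive dye, read on FLIPR. Calcium influx is counted as the change in fluorescence above background. Each material was tested by preincubation or by direct addition. Calcium counts are expressed as a percentage of the control calcium count.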

[2] = biological target: T1, Transient receptor potential cation channel subfamily A member 1; experiment: Agonist activity at human TRPA1 channel expressed in HEK293 cells assessed as increase in membrane currents; format: functional, cell-based
[3] = biological target: T1, Transient receptor potential cation channel subfamily A member 1; experiment: Agonist activity at human TRPA1 channel expressed in CHO cells assessed as increase in intracellular calcium levels; format: functional, cell-based
[4] = biological target: T2, Transient receptor potential cation channel subfamily A member 1 (Mus musculus, UniProt Q8BLA8); experiment: Agonist activity at mouse TRPA1 channel expressed in CHO cells assessed as increase in intracellular calcium influx; format: functional, cell-based
[5] = biological target: T1, Transient receptor potential cation channel subfamily A member 1; experiment: Antagonist activity at human TRPA1 channel assessed as inhibition of allyl isothiocyanate-induced intracellular calcium influx; format: functional, cell-based
[6] = biological target: T3, Transient receptor potential cation channel subfamily A member 1 (Rattus norvegicus, UniProt Q6RI86); experiment: Agonist activity at rat TRPA1 channel expressed in HEK293 cells assessed as increase in intracellular calcium influx; format: functional, cell-based
[7] = biological target: T1, Transient receptor potential cation channel subfamily A member 1; experiment: Antagonist activity at TRPA1 channel at 10 uM; format: functional
[8] = biological target: T1, Transient receptor potential cation channel subfamily A member 1; experiment: Antagonist activity at TRPA1 channel; format: functional
[9] = biological target: T1, Transient receptor potential cation channel subfamily A member 1; experiment: Antagonist activity at TRPA1 channel at 1 uM; format: functional
[10] = biological target: T1, Transient receptor potential cation channel subfamily A member 1; experiment: Activation of TRPA1 channel expressed in CHO cells assessed as increase in intracellular calcium levels; format: cell-based
[11] = biological target: T1, Transient receptor potential cation channel subfamily A member 1; experiment: Agonist activity at human TRPA1 channel expressed in HEK293 cells assessed as increase in intracellular calcium influx; format: functional, cell-based
[12] = biological target: T1, Transient receptor potential cation channel subfamily A member 1; experiment: Antagonist activity at human TRPA1 channel expressed in CHO cells assessed as inhibition of cinnamaldehyde-induced intracellular calcium influx; format: functional, cell-based
[13] = biological target: T2, Transient receptor potential cation channel subfamily A member 1; experiment: Agonist activity at mouse TRPA1 channel expressed in HEK293 cells assessed as increase in intracellular calcium influx; format: functional, cell-based
[14] = biological target: T2, Transient receptor potential cation channel subfamily A member 1; experiment: Agonist activity at TRPA1 channel in mouse dorsal root ganglion cells assessed as increase in intracellular calcium influx by radiometric Ca2+ imaging; format: functional, tissue-based
[15] = biological target: T3, Transient receptor potential cation channel subfamily A member 1; experiment: Agonist activity at TRPA1 channel in rat DRG neurons assessed as increase in intracellular calcium influx; format: functional, cell-based
[16] = biological target: T1, Transient receptor potential cation channel subfamily A member 1; experiment: Agonist activity at human TRPA1 channel in HEK293 cells assessed as increase in intracellular calcium influx by radiometric Ca2+ imaging; format: functional, cell-based

T3 sequence (Q6RI86 whole entry): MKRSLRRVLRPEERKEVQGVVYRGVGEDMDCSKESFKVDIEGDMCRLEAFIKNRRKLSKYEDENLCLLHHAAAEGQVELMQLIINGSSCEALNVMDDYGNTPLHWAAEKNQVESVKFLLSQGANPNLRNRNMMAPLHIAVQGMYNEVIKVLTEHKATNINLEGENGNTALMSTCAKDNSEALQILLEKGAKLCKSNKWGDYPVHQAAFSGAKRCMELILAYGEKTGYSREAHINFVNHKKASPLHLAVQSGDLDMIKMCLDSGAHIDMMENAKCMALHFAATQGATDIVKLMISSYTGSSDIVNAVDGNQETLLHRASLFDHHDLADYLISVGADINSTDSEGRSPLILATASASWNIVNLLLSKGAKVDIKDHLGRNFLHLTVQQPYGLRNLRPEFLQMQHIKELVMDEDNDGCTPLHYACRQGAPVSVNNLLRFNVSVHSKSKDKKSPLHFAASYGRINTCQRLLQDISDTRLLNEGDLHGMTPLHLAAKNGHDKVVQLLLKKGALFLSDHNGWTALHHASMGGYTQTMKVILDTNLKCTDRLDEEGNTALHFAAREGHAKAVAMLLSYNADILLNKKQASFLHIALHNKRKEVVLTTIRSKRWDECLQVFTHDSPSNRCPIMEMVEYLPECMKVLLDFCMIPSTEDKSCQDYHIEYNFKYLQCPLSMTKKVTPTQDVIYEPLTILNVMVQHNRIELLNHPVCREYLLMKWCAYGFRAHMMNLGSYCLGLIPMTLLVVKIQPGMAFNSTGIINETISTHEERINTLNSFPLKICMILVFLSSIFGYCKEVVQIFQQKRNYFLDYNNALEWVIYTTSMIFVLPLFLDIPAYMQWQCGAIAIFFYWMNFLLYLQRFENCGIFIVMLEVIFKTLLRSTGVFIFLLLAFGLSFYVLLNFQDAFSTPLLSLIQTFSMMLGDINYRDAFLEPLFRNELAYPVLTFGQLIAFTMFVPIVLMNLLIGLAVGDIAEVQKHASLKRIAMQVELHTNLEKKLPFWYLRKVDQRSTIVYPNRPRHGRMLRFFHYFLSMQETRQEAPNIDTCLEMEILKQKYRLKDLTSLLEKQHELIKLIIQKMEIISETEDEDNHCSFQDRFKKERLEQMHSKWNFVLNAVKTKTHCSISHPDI
T1 sequence (O75762 whole entry): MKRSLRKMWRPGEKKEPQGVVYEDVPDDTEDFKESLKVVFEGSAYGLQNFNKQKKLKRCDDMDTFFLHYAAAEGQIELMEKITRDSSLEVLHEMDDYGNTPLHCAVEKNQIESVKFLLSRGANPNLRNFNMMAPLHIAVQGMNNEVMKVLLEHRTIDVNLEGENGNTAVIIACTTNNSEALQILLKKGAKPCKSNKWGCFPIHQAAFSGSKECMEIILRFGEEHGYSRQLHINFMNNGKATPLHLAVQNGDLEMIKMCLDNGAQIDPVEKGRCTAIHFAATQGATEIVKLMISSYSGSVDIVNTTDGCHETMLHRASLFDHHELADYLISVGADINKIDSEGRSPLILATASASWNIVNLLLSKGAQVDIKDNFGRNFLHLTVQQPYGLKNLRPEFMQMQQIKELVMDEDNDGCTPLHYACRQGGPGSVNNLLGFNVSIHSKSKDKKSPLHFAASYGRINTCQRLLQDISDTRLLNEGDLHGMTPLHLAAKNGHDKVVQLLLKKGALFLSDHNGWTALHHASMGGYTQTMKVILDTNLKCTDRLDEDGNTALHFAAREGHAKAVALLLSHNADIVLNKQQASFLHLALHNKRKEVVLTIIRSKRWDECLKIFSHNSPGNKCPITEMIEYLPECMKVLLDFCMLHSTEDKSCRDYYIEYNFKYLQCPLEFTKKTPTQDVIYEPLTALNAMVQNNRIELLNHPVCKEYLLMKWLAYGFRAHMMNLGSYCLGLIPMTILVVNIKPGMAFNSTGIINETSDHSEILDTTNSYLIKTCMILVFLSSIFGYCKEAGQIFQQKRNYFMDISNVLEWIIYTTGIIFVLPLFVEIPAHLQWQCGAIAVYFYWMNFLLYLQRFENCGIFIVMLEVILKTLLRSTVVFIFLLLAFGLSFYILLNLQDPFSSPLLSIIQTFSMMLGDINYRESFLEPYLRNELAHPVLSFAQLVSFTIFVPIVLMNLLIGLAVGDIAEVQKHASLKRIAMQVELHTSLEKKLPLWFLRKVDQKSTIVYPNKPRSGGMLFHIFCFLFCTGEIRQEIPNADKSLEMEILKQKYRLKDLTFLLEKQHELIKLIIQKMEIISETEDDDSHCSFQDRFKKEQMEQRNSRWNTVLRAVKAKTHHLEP
T2 sequence (Q8BLA8 whole entry): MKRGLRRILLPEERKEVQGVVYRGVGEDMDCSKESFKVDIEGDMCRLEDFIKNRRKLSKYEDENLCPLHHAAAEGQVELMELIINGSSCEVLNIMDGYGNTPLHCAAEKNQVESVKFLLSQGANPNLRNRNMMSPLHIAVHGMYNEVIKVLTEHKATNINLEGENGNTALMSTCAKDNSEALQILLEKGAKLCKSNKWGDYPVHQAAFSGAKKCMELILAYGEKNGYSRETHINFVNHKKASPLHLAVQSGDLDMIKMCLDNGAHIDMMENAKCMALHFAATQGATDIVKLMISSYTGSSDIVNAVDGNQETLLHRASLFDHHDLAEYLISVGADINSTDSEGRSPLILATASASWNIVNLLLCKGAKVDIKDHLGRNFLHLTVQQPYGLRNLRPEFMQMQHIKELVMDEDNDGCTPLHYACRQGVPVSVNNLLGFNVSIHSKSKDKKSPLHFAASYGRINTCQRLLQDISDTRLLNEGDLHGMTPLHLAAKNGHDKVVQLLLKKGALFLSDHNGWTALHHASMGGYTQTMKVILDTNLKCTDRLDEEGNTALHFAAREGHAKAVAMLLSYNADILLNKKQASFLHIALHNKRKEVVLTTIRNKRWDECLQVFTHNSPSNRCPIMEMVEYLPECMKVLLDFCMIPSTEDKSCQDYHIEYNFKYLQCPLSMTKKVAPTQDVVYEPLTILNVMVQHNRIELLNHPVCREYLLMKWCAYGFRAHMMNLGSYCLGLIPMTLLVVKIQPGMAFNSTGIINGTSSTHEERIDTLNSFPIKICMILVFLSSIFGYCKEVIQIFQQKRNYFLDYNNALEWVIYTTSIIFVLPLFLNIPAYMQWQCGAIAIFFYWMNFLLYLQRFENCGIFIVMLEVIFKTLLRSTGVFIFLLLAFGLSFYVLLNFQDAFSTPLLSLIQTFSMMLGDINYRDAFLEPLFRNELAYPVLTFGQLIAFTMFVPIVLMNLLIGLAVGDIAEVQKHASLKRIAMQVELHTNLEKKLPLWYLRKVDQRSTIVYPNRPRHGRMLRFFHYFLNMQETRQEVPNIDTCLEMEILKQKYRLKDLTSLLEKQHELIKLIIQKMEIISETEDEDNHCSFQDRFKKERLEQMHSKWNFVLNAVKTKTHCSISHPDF

C=CC=O [ACROLEIN] gave an EC50 [1] of 0.8 µM.
With O=C1/C(=C/c2nccs2)c2ccccc2N1Cc1ccccc1 the EC50 [2] was 5.65 µM.
In the case of CC1(C)CCC[C@]2(C)[C@@H](C=O)C(C=O)=CC[C@@H]12 [POLYGODIAL], the EC50 [3] is reported as 0.059 µM.
With CCCCC/C=C/C=C1/C(=O)C=C[C@@H]1C/C=C\CCCC(=O)O the EC50 [1] was 5.6 µM.
With COC(=O)C1=C(C)NC(C)=C(C(=O)OC)C1c1ccccc1[N+](=O)[O-] [NIFEDIPINE] the EC50 [4] was 0.4 µM.
For Cn1c(=O)c2c(ncn2CC(=O)Nc2nc(-c3ccccc3)cs2)n(C)c1=O, the IC50 [5] was < 1 µM.
CCCCCc1cc(O)c2c(c1C(=O)O)OC(C)(C)[C@@H]1CCC(C)=C[C@@H]21 [TETRAHYDROCANNABINOL ACID] showed an EC50 [6] of 0.24 µM.
Compound COCCOC(=O)C1=C(C)NC(C)=C(C(=O)OC(C)C)C1c1cccc([N+](=O)[O-])c1 (stereo not given) [NIMODIPINE] has an EC50 [4] of 0.8 µM.
COC(=O)c1cccc(CN2C(=O)/C(=C/C(N)=O)c3ccccc32)c1 showed an EC50 [2] of 1.2 µM.
Work on CCCCC[C@H](O)/C=C/[C@H]1C=CC(=O)[C@@H]1C/C=C\CCCC(=O)O [PROSTAGLANDIN A2] yielded an EC50 [1] of 24 µM.
In the case of COc1cccc(-c2csc(NC(=O)Cn3cnc4c3c(=O)n(C)c(=O)n4C)n2)c1, the IC50 [5] is reported as < 1 µM.
In the case of CN1C(=O)c2cccc(CC(=O)Nc3nc(-c4cc(F)c(C(F)(F)F)c(F)c4)cs3)c2C1=O, the inhibition [7] is reported as 100%, the IC50 [8] is reported as 0.25 µM and the inhibition [9] is reported as 92%.
In the case of COC(=O)C1=C(C)NC(C)=C([N+](=O)[O-])C1c1ccccc1C(F)(F)F (stereo not given), the EC50 [4] is reported as 32.7 µM.
CN(C)C(=O)/C=C1/C(=O)N(CC2CCCC2)c2c(F)cccc21 gave an EC50 [2] of 3.76 µM.
Work on CN1C(=O)c2cccc(CC(=O)Nc3nc(-c4ccc(Cl)cc4)cs3)c2C1=O yielded an inhibition [7] of 93%, an IC50 [8] of 0.5 µM and an inhibition [9] of 39%.
O=C/C=C/c1ccccc1 gave an EC50 [10] of 6.5 µM.
CN1C(=O)c2cccc(CC(=O)Nc3nc(-c4cccc(C(F)(F)F)c4)cs3)c2C1=O was tested, and the inhibition [7] was 96%, the IC50 [8] was 0.5 µM and the inhibition [9] was 60%.
NC(=O)c1cccc(-c2cccc(OC(=O)NC3CCCCC3)c2)c1 [URB-597] showed an EC50 [11] of 24.5 µM.
Work on CCCCCc1cc(O)c(C/C=C(\C)CCC=C(C)C)c(O)c1 [CANNABIGEROL] yielded an EC50 [6] of 3.4 µM.
Work on CC(C)=CCC/C(C)=C/CC/C(C)=C/CSCC(=O)O [FARNESYLTHIOACETIC ACID] yielded an EC50 [3] of 90 µM.
CCC(=N\O)/C(C)=C/c1cncc2ccccc12 was tested, and the IC50 [12] was > 100 µM.
CN1C(=O)c2cccc(CC(=O)Nc3nc(-c4ccc(Cl)c(Cl)c4)cs3)c2C1=O was tested, and the inhibition [7] was 98%, the IC50 [8] was 0.25 µM and the inhibition [9] was 86%.
For CCCCC[C@H](O)/C=C/[C@H]1C=CC(=O)[C@@H]1CCCCCCC(=O)O [PROSTAGLANDIN A1], the EC50 [1] was 15.1 µM.
For Cn1c(=O)c2c(ncn2CC(=O)Nc2nc(-c3ccccc3F)cs2)n(C)c1=O, the IC50 [5] was < 1 µM.
In the case of CC1(C)C[C@H]2C=C(C=O)[C@]3(C=O)C[C@]3(C)[C@H]2C1 [ISOVELLERAL], the EC50 [13] is reported as 2.58 µM, the EC50 [14] is reported as 130 µM and the EC50 [11] is reported as 0.59 µM.
Cc1cc(-c2csc(NC(=O)Cc3cccc4c3C(=O)N(C)C4=O)n2)ccc1Cl was tested, and the inhibition [7] was 91%, the IC50 [8] was 0.25 µM and the inhibition [9] was 83%.
With CCCCCc1cc(O)c2c(c1)OC(C)(CCC=C(C)C)C=C2 (stereo not given) [CANNABICHROMENE] the EC50 [6] was 0.06 µM and the EC50 [15] was 34.3 µM.
For CC(C)CN1C(=O)/C(=C/C(=O)O)c2cccc(F)c21, the EC50 [2] was 0.83 µM.
C=CCSSSCC=C [ALLITRIDIN] was tested, and the EC50 [3] was 0.49 µM.
In the case of CCN(CC)C(=S)SSC(=S)N(CC)CC, the EC50 [3] is reported as 3 µM.
O=C(O)/C=C1/C(=O)N(CC2CCCC2)c2ccccc21 showed an EC50 [2] of 3 µM.
CC(C)CCC(=O)c1ccoc1 [PERILLAKETONE] gave an EC50 [1] of 19.7 µM.
Compound S=C=NCCc1ccccc1 [PHENETHYLISOTHIOCYANATE] has an EC50 [1] of 10 µM.
Work on CO/C(O)=C1\C(C)=NC(C)=C([N+](=O)[O-])[C@H]1c1ccccc1C(F)(F)F yielded an EC50 [4] of 41.5 µM.
With CC1(C)CCC[C@]2(C)[C@@H](CC/C=C(/C=O)CC=O)[C@@H](C=O)CC[C@@H]12 [MIOGATRIAL] the EC50 [3] was 0.13 µM.
For CCCCC[C@H](O)/C=C/[C@H]1C=CC(=O)[C@H]1C/C=C\CCCC(=O)O, the EC50 [1] was 22.4 µM.
CCC(CC)CN1C(=O)/C(=C/C(=O)N2CCOCC2)c2cccc(F)c21 was tested, and the EC50 [2] was 1.29 µM.
With CC(C)c1ccc(NC(=O)Cc2cccc3c2C(=O)N(C)C3=O)cc1 the inhibition [7] was 21% and the inhibition [9] was 18%.
Work on CCCCCc1cc(O)c2c(c1)OC(C)(C)[C@@H]1CCC(C)=C[C@@H]21 [DRONABINOL] yielded an EC50 [6] of 0.23 µM.
Work on CCCCCCCC/C=C(\CCCCCCCC(=O)O)[N+](=O)[O-] [NITROLEIC ACID] yielded an EC50 [16] of 1 µM.
In the case of C=C(C)[C@@H]1CCC(C)=C[C@H]1c1c(O)cc(CCCCC)cc1O [CANNABIDIOL], the EC50 [6] is reported as 0.096 µM.
